Experimental data published in ChEMBL document CHEMBL1143247, “Vesicular monoamine transporter substrate/inhibitor activity of MPTP/MPP+ derivatives: a structure-activity study” (J Med Chem, 2008).

B1: Synaptic vesicular amine transporter (Bos taurus), Q27963 (protein)
chain: MALSELALLRRLQESRHSRKLILFIVFLALLLDNMLLTVVVPIIPSYLYSIEHEKDALEIQTAKPGLTASAPGSFQNIFSYYDNSTMVTGNSTDHLQGALVHEATTQHMATNSSSASSDCPSEDKDLLNENVQVGLLFASKATVQLLTNPFIGLLTNRIGYPIPMFTGFCIMFISTVMFAFSRTYAFLLIARSLQGIGSSCSSVAGMGMLASVYTDDEERGNAMGIALGGLAMGVLVGPPFGSVLYEFVGKTAPFLVLAALVLLDGAIQLFVLQPSRVQPESQKGTPLTTLLRDPYILIAAGSICFANMGIAMLEPALPIWMMETMCSHKWQLGVAFLPASVSYLIGTNVFGILAHKMGRWLCALLGMIIVGMSILCIPLAKNIYGLIAPNFGVGFAIGMVDSSMMPIMGYLVDLRHVSVYGSVYAIADVAFCMGYAIGPSAGGAIAKAIGFPWLMTIIGIIDILFAPLCFFLRSPPAKEEKMAILMDHNCPIKTKMYTQNSSQSHPIGEDEESESD

Assays:
[1] = target: Synaptic vesicular amine transporter (Bos taurus, UniProt Q27963); assay: Inhibition of dopamine uptake at VMAT in bovine chromaffin granule ghosts
In short: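 Resealed bovine chromaffin granule ghosts preincubated 10 min at 30 °C in 0.3 M sucrose, 10 mM HEPES, 5 mM Mg-ATP, 5 mM MgSO₄, 100 µg/mL catalase, pH 7.0. Inhibitor then added for 2 min before starting uptake with DA. Aliquots taken at 6 min intervals, pelleted, washed and extracted in 0.1 M HClO₄. Intragranular catecholamines measured by HPLC-EC. Ki obtained by fitting typically 4–5 inhibitor × 6 DA concentrations to a competitive model. Errors are fitting standard errors.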

[2] = target: Synaptic vesicular amine transporter (Bos taurus) (UniProt Q27963); assay: Ratio of Km for dopamine uptake at VMAT in bovine chromaffin granule ghosts to Ki for VMAT in bovine chromaffin granule ghosts
In short: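 Ratio of Km for DA to Ki for the inhibitor. Both were determined on the same ghost preparation for each compound, to normalize day-to-day variation in DA Km between preparations. Ki comes from DA-uptake competition in resealed bovine chromaffin granule ghosts (5 mM Mg-ATP, pH 7.0, 30 °C, HPLC-EC read-out). Km for DA comes from initial uptake rates fitted to Michaelis–Menten.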

[3] = substrate: COc1ccc(-c2cc[n+](C)cc2)cc1; assay: (§1) Activity of VMAT in bovine chromaffin granule ghosts assessed as drug uptake; conditions: Bos taurus
In short: (§2)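 Resealed bovine adrenal chromaffin granule ghosts, prepared fresh from frozen membrane stores, preincubated 10 min at 30 °C in 0.3 M sucrose, 10 mM HEPES, 5 mM Mg-ATP, 5 mM MgSO₄, 100 µg/mL catalase, pH 7.0. Test substrate added without DA. Aliquots taken at 6 min intervals, diluted into ice-cold sucrose/HEPES, pelleted, washed, extracted with 0.1 M HClO₄. Intragranular substrate measured by HPLC-UV. Km and Vmax come from Michaelis–Menten fits of initial rates at 12 substrate concentrations.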

[4] = substrate: C[n+]1ccc(-c2ccccc2)cc1; assay: as §1; conditions: Bos taurus; in short: as §2
[5] = substrate: C[n+]1ccc(-c2cccc(O)c2)cc1; assay: as §1; conditions: Bos taurus; in short: as §2
[6] = substrate: CN1CC=C(c2ccccc2)CC1; assay: as §1; conditions: Bos taurus; in short: as §2
[7] = substrate: C[n+]1ccc(-c2ccc(O)cc2)cc1; assay: as §1; conditions: Bos taurus; in short: as §2
[8] = substrate: Cc1ccc(-c2cc[n+](C)cc2)cc1; assay: as §1; conditions: Bos taurus; in short: as §2

Molecule | Ki [1] | Dopamine Km / inhibitor Ki ratio [2] | further results
CN1CC=C(c2ccccc2)CC1 | 52.5 µM | – | –
CN1CC=C(c2cccc(Cl)c2)CC1 | 27.7 µM | 1.6 | –
C[n+]1cccc(-c2ccc(O)cc2)c1 | 338 µM | 0.1 | –
C[n+]1ccc(-c2ccc(O)cc2)cc1 | 82 µM | 0.7 | –
C[n+]1ccc(-c2cccc(O)c2)cc1 | 2.4 µM | 9.7 | –
COc1cc2c(cc1OC)C1CC(=O)C(CC(C)C)CN1CC2 (centres undefined) [TETRABENAZINE] | 0.004 µM | – | –
C=C(C[n+]1ccc(C2CCCCC2)cc1)c1ccccc1 | 53 µM | 0.7 | –
Cc1ccc(-c2cc[n+](C)cc2)cc1 | 51.8 µM | 1 | –
C[n+]1ccc(-c2ccc(Cl)cc2)cc1 | 7.6 µM | 5.8 | –
C[n+]1ccc(-c2ccc(F)cc2)cc1 | 51.3 µM | 1 | –
C=C(CN1CCC(c2ccccc2)CC1)c1ccccc1 | 16.4 µM | 1.8 | –
C=C(C[n+]1ccc(-c2ccc(OC)cc2)cc1)c1ccccc1 | 2.8 µM | 8.7 | –
C=C(C[n+]1ccc(-c2ccc(O)cc2)cc1)c1ccc(Br)cc1 | 0.5 µM | 41.5 | –
C[n+]1ccc(-c2cccc(Cl)c2)cc1 | 46.3 µM | 1.1 | –
C=C(C[n+]1ccc(-c2ccccc2)nc1)c1ccccc1 | 13.4 µM | 2.7 | –
C[N+]1=CC=C(c2ccccc2)CC1 | 53 µM | 0.7 | –
C=C(C[n+]1ccc(-c2ccccc2)cc1)c1ccccc1 | 38.4 µM | 0.9 | –
C=C(CN1CCN(c2ccccc2)CC1)c1ccccc1 | 1.4 µM | 24.1 | –

Molecule | Ki [1] | Dopamine Km / inhibitor Ki ratio [2] | further results
C[n+]1ccc(-c2cccc(C(F)(F)F)c2)cc1 | 24.6 µM | 1.8 | –
CN1CC=C(c2ccc(O)cc2)CC1 | 134 µM | 0.3 | –
C[n+]1ccc(-c2ccc(C(F)(F)F)cc2)cc1 | 33.8 µM | 1.3 | –
COC(=O)[C@H]1[C@H]2C[C@@H]3c4[nH]c5cc(OC)ccc5c4CCN3C[C@H]2C[C@@H](OC(=O)c2cc(OC)c(OC)c(OC)c2)[C@@H]1OC [RESERPINE] | 0.001 µM | – | –
COc1ccc(-c2cc[n+](C)cc2)cc1 | 106 µM | 0.2 | –
C=C(C[n+]1ccc(-c2ccccc2)cc1)c1ccc(-c2ccccc2)cc1 | 4.5 µM | 11.3 | –
Cc1c[n+](C)ccc1-c1ccc(O)cc1 | 65 µM | 0.8 | –
CN1CC=C(c2cccc(O)c2)CC1 | 25.8 µM | 1.7 | –
C[n+]1ccc(-c2ccccc2)cc1 | 92 µM | – | –
C=C(C[n+]1ccc(-c2cccc(O)c2)cc1)c1ccc(I)cc1 | 0.4 µM | 55 | –
CN1CC=C(c2ccc(F)cc2)CC1 | 49.7 µM | 0.9 | –
Cc1ccccc1C1=CCN(C)CC1 | 38.4 µM | – | –
Cc1ccccc1-c1cc[n+](C)cc1 | 95 µM | 0.3 | –
CN1CC=C(c2ccccc2N)CC1 | 193 µM | 0.1 | –
COc1ccc2c3c([nH]c2c1)[C@H]1C[C@H]2[C@H](C[C@@H](O)[C@H](OC)[C@H]2C(=O)O)CN1CC3 | 10 µM | – | –
C[n+]1cccc(-c2cccc(O)c2)c1 | 36.6 µM | 1.2 | –
B1 | – | – | Km [3]: 135 µM; Vmax [3]: 1.6 nmol/mg/min; Km [4]: 73 µM; Vmax [4]: 1.4 nmol/mg/min; Km [5]: 8.4 µM; Vmax [5]: 1.9 nmol/mg/min; Km [6]: 409 µM; Vmax [6]: 1.7 nmol/mg/min; Km [7]: 107 µM; Vmax [7]: 1.6 nmol/mg/min; Km [8]: 41.3 µM; Vmax [8]: 0.9 nmol/mg/min
